# Measured values published in publication PMC12667952 (bioRxiv, 2025).
# Substitutions are numbered along the chain they refer to. Entries after “also recorded” stand apart in the source; their conditions may differ.
# What was measured:
# mice [1] = assay: Side effect scoring; format: in vivo, mouse
# Method in brief: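 Adverse events, including sedation, recorded at each time point as mice were placed in the testing apparatus after i.p. dosing. Each scored 0–3 (none, mild, moderate, severe), and scores averaged per treatment group.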
# hGlyT2^W215F = target: T1, hGlyT2^W215F (Homo sapiens, UniProt Q9Y345, W215F); format: cell-based
# T1 sequence (Q9Y345 1-797 W215F): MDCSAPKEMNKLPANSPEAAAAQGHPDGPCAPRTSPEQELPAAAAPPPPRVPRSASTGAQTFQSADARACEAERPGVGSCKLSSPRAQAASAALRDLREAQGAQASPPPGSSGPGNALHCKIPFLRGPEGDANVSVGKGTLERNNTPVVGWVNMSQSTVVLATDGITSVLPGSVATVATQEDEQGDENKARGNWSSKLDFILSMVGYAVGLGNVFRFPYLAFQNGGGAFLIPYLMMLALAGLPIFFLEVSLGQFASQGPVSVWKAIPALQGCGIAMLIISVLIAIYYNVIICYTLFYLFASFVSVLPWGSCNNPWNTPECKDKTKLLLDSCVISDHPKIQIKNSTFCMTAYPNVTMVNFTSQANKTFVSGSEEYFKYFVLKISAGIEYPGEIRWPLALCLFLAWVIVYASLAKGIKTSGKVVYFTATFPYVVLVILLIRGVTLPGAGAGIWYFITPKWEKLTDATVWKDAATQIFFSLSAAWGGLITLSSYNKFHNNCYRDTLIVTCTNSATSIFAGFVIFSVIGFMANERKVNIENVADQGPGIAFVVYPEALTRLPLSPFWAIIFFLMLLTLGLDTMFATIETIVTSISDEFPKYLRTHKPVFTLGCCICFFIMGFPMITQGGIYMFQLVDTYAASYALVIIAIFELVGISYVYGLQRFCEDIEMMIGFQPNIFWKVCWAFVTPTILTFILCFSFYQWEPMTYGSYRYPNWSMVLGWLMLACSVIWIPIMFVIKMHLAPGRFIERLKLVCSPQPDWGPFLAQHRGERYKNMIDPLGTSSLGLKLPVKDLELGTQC
# adrenergic receptors = assay: Cerep panel off-target selectivity screen, adrenergic receptors; format: binding; settings: 1 × 10^-5 M
# hGlyT2^D633E [2] = target: T2, hGlyT2^D633E (Homo sapiens, UniProt Q9Y345, D633E); format: cell-based
# T2 sequence (Q9Y345 1-797 D633E): T1 sequence (Q9Y345 1-797 W215F) with F215W, D633E
# muscarinic receptors = assay: Cerep panel off-target selectivity screen, muscarinic receptors; format: binding; settings: 1 × 10^-5 M
# adenosine receptors = assay: Cerep panel off-target selectivity screen, adenosine receptors; format: binding; settings: 1 × 10^-5 M
# CCI mice = assay: Cold allodynia; format: in vivo, mouse; settings: for Peak reduction of response rate to acetone stimulus: by 2-hour time point
# Method in brief: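 CCI mice tested 14 days after surgery. […] Acetone-evoked cold allodynia scored before surgery, at t = 0 before dosing, and at 0.5, 1, 1.5, 2, 4 and 6 h. Expressed as % of maximal possible responses. Two-way ANOVA with Dunnett's test versus vehicle.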
# hGlyT2^D633E [3] = target: T2, hGlyT2^D633E; assay: Reversibility; format: cell-based
# mice [4] = assay: Grip strength test; format: in vivo, mouse; settings: 30 min post-injection
structure (smiles),measurement,setting,value
"CN(C)C1(CNC(=O)c2ccc3c(c2)CCN3C(=O)c2ccccc2)CCOCC1 [RPI-GLYT2–82, 1-benzoyl-N-((4-(dimethylamino)tetrahydro-2H-pyran-4-yl)methyl)indoline-5-carboxamide]",Sedation,mice [1]; 250 mg/kg (maximal dose),transient sedation
same,Time to full recovery from sedation,mice [1]; 250 mg/kg i.p.,≤ 90 min
same,IC50,hGlyT2^W215F,> 10 µM
same,Activity at adrenergic receptors,adrenergic receptors,inactive
same,IC50,hGlyT2^D633E [2],> 10 µM
same,"Reduction in potency of inhibition, D633E versus WT",hGlyT2^D633E [2],> 18 fold
same,Activity at muscarinic receptors,muscarinic receptors,inactive
same,Activity at adenosine receptors,adenosine receptors,inactive
same,Peak reduction of response rate to acetone stimulus,CCI mice; 50 mg/kg i.p.,59%
same,Peak reduction of response rate to acetone stimulus,CCI mice; 100 mg/kg i.p.,62%
same,Efficacy at alleviating cold allodynia compared to gabapentin,CCI mice; 50 and 100 mg/kg,comparable efficacy to the control compound gabapentin; also recorded: equivalent efficacy
same,"Time of peak anti-allodynia effects, cold allodynia",CCI mice; 50 and 100 mg/kg,≤ 2 h
same,Washout of inhibitor from hGlyT2^D633E,hGlyT2^D633E [3],almost immediate
same,Grip strength (muscle weakness),mice [4]; 50 mg/kg,not at 50 mg/kg
same,Grip strength (muscle weakness),"mice [4]; 250 mg/kg, recovered at 60 minutes",transient deficits in the grip-strength test; also recorded: transient muscle weakness
